Assay results taken from ChEMBL document CHEMBL4689842, “EUbOPEN Chemogenomics Library wave 1” (2021).

System: Fibroblast
Assay: Multiplex assay against human fibroblast
Assay type: toxicity, cell-based
Summary of the method: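 On a CQ1 microscope at 37°C and 5% CO2, live cells were imaged after compound addition. They had been stained at seeding with Hoechst33342, BioTracker Green Microtubule Cytoskeleton Dye, MitoTracker Red and Annexin V Alexa Fluor 680. CellPathfinder machine-learning gating assigned cells to Hoechst high-intensity objects or normal cells, normal cells to healthy, pyknosed or fragmented nuclei, and pyknosed cells to mitotic or apoptotic. Tubulin, mitochondrial-mass and membrane-permeability phenotypes are per cents of healthy-nucleus cells.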

[1] = 12 h, 1 µM, compound concentration 1 uM, replicate 1
[2] = 12 h, 1 µM, compound concentration 1 uM, replicate 2
[3] = 12 h, 10 µM, compound concentration 10 uM, replicate 1
[4] = 12 h, 10 µM, compound concentration 10 uM, replicate 2
[5] = 24 h, 1 µM, compound concentration 1 uM, replicate 1
[6] = 24 h, 1 µM, compound concentration 1 uM, replicate 2
[7] = 24 h, 10 µM, compound concentration 10 uM, replicate 1
[8] = 24 h, 10 µM, compound concentration 10 uM, replicate 2
[9] = 48 h, 1 µM, compound concentration 1 uM, replicate 1
[10] = 48 h, 1 µM, compound concentration 1 uM, replicate 2
[11] = 48 h, 10 µM, compound concentration 10 uM, replicate 1
[12] = 48 h, 10 µM, compound concentration 10 uM, replicate 2

CCN1CCN(Cc2ccc(Nc3ncc(F)c(-c4cc(F)c5nc(C)n(C(C)C)c5c4)n3)nc2)CC1.CS(=O)(=O)O
Population Apoptotic (%) [1]: 75%
Population Fragmented Nuclei (%) [1]: 39%
Population Healthy Nuclei (%) [1]: 40%
Population Hoechst High Intensity Objects (%) [1]: 15%
Population Membrane Permeable-Phenotype (%) [1]: 17%
Population Mitochondria Different-Phenotype (%) [1]: 21%
Population Mitotic Cells (%) [1]: 25%
Population Normal (%) [1]: 84%
Population Pyknosed Nuclei (%) [1]: 20%
Population Tubulin-Different-Phenotype (%) [1]: 57%
Total Cell Count [1]: 187
Population Apoptotic (%) [2]: 40%
Population Fragmented Nuclei (%) [2]: 17%
Population Healthy Nuclei (%) [2]: 67%
Population Hoechst High Intensity Objects (%) [2]: 6%
Population Membrane Permeable-Phenotype (%) [2]: 8%
Population Mitochondria Different-Phenotype (%) [2]: 91%
Population Mitotic Cells (%) [2]: 60%
Population Normal (%) [2]: 93%
Population Pyknosed Nuclei (%) [2]: 14%
Population Tubulin-Different-Phenotype (%) [2]: 97%
Total Cell Count [2]: 73
Population Apoptotic (%) [3]: 63%
Population Fragmented Nuclei (%) [3]: 40%
Population Healthy Nuclei (%) [3]: 13%
Population Hoechst High Intensity Objects (%) [3]: 17%
Population Membrane Permeable-Phenotype (%) [3]: 52%
Population Mitochondria Different-Phenotype (%) [3]: 5%
Population Mitotic Cells (%) [3]: 36%
Population Normal (%) [3]: 82%
Population Pyknosed Nuclei (%) [3]: 46%
Population Tubulin-Different-Phenotype (%) [3]: 47%
Total Cell Count [3]: 158
Population Apoptotic (%) [4]: 83%
Population Fragmented Nuclei (%) [4]: 32%
Population Healthy Nuclei (%) [4]: 22%
Population Hoechst High Intensity Objects (%) [4]: 9%
Population Membrane Permeable-Phenotype (%) [4]: 88%
Population Mitochondria Different-Phenotype (%) [4]: 94%
Population Mitotic Cells (%) [4]: 16%
Population Normal (%) [4]: 90%
Population Pyknosed Nuclei (%) [4]: 45%
Population Tubulin-Different-Phenotype (%) [4]: 100%
Total Cell Count [4]: 88
Population Apoptotic (%) [5]: 44%
Population Fragmented Nuclei (%) [5]: 39%
Population Healthy Nuclei (%) [5]: 45%
Population Hoechst High Intensity Objects (%) [5]: 21%
Population Membrane Permeable-Phenotype (%) [5]: 15%
Population Mitochondria Different-Phenotype (%) [5]: 8%
Population Mitotic Cells (%) [5]: 55%
Population Normal (%) [5]: 78%
Population Pyknosed Nuclei (%) [5]: 15%
Population Tubulin-Different-Phenotype (%) [5]: 69%
Total Cell Count [5]: 240
Population Apoptotic (%) [6]: 58%
Population Fragmented Nuclei (%) [6]: 20%
Population Healthy Nuclei (%) [6]: 61%
Population Hoechst High Intensity Objects (%) [6]: 10%
Population Membrane Permeable-Phenotype (%) [6]: 21%
Population Mitochondria Different-Phenotype (%) [6]: 85%
Population Mitotic Cells (%) [6]: 41%
Population Normal (%) [6]: 89%
Population Pyknosed Nuclei (%) [6]: 17%
Population Tubulin-Different-Phenotype (%) [6]: 87%
Total Cell Count [6]: 75
Population Apoptotic (%) [7]: 80%
Population Fragmented Nuclei (%) [7]: 45%
Population Healthy Nuclei (%) [7]: 16%
Population Hoechst High Intensity Objects (%) [7]: 25%
Population Membrane Permeable-Phenotype (%) [7]: 46%
Population Mitochondria Different-Phenotype (%) [7]: 0%
Population Mitotic Cells (%) [7]: 20%
Population Normal (%) [7]: 74%
Population Pyknosed Nuclei (%) [7]: 38%
Population Tubulin-Different-Phenotype (%) [7]: 53%
Total Cell Count [7]: 122
Population Apoptotic (%) [8]: 97%
Population Fragmented Nuclei (%) [8]: 27%
Population Healthy Nuclei (%) [8]: 13%
Population Hoechst High Intensity Objects (%) [8]: 20%
Population Membrane Permeable-Phenotype (%) [8]: 100%
Population Mitochondria Different-Phenotype (%) [8]: 87%
Population Mitotic Cells (%) [8]: 2%
Population Normal (%) [8]: 79%
Population Pyknosed Nuclei (%) [8]: 59%
Population Tubulin-Different-Phenotype (%) [8]: 100%
Total Cell Count [8]: 74
Population Apoptotic (%) [9]: 56%
Population Fragmented Nuclei (%) [9]: 43%
Population Healthy Nuclei (%) [9]: 41%
Population Hoechst High Intensity Objects (%) [9]: 37%
Population Membrane Permeable-Phenotype (%) [9]: 6%
Population Mitochondria Different-Phenotype (%) [9]: 12%
Population Mitotic Cells (%) [9]: 43%
Population Normal (%) [9]: 62%
Population Pyknosed Nuclei (%) [9]: 15%
Population Tubulin-Different-Phenotype (%) [9]: 69%
Total Cell Count [9]: 246
Population Apoptotic (%) [10]: 75%
Population Fragmented Nuclei (%) [10]: 53%
Population Healthy Nuclei (%) [10]: 43%
Population Hoechst High Intensity Objects (%) [10]: 16%
Population Membrane Permeable-Phenotype (%) [10]: 10%
Population Mitochondria Different-Phenotype (%) [10]: 5%
Population Mitotic Cells (%) [10]: 25%
Population Normal (%) [10]: 83%
Population Pyknosed Nuclei (%) [10]: 2%
Population Tubulin-Different-Phenotype (%) [10]: 61%
Total Cell Count [10]: 199
Population Apoptotic (%) [11]: 100%
Population Fragmented Nuclei (%) [11]: 69%
Population Healthy Nuclei (%) [11]: 20%
Population Hoechst High Intensity Objects (%) [11]: 33%
Population Membrane Permeable-Phenotype (%) [11]: 41%
Population Mitochondria Different-Phenotype (%) [11]: 5%
Population Mitotic Cells (%) [11]: 0%
Population Normal (%) [11]: 66%
Population Pyknosed Nuclei (%) [11]: 9%
Population Tubulin-Different-Phenotype (%) [11]: 76%
Total Cell Count [11]: 123
Population Apoptotic (%) [12]: 77%
Population Fragmented Nuclei (%) [12]: 35%
Population Healthy Nuclei (%) [12]: 50%
Population Hoechst High Intensity Objects (%) [12]: 53%
Population Membrane Permeable-Phenotype (%) [12]: 23%
Population Mitochondria Different-Phenotype (%) [12]: 38%
Population Mitotic Cells (%) [12]: 22%
Population Normal (%) [12]: 46%
Population Pyknosed Nuclei (%) [12]: 13%
Population Tubulin-Different-Phenotype (%) [12]: 52%
Total Cell Count [12]: 145
